Here are results for 14 compounds from ChEMBL document CHEMBL2385012, “Caesalpins A-H, bioactive cassane-type diterpenes from the seeds of Caesalpinia minax” (J Nat Prod, 2013).

Common to all, as to assay type: functional, cell-based
The subject of experiment [1] is HepG2. The experiment in a line: Cytotoxicity against human HepG2 cells assessed as growth inhibition after 48 hrs by MTT assay. The settings on record: HepG2, 48 h. The method in brief:
(§1)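 Cells grown in DMEM with 10% FBS and seeded at 6 × 10^4 cells/mL. Five concentrations per compound added from DMSO, each tested in triplicate. Incubated 48 h at 37 °C under 5% CO2. MTT (4 mg/mL) added, then 4 h further incubation. Medium removed, formazan dissolved in DMSO, absorbance read at 570 nm. IC50 reported as mean ± SD of triplicate experiments. Doxorubicin served as positive control.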
On the technique in general: Tetrazolium assays rely on reduction of a dye to a coloured formazan, in cell work by metabolically active cells.

Experiment [2] concerns MCF7. The experiment in a line: Cytotoxicity against human MCF7 cells assessed as growth inhibition after 48 hrs by MTT assay. The settings on record: MCF7, 48 h. Put shortly: as §1
Experiment [3] deals with A549. The experiment in a line: Cytotoxicity against human A549 cells assessed as growth inhibition after 48 hrs by MTT assay. The conditions noted are these: A549, 48 h. Put shortly: as §1
Experiment [4] concerns AGS. The experiment in a line: Cytotoxicity against human AGS cells assessed as growth inhibition after 48 hrs by MTT assay. Put shortly:
as §1

Experiment [5] deals with K562. Briefly: Cytotoxicity against human K562 cells assessed as growth inhibition.

By IC50 is commonly meant the concentration needed to halve the response being measured.

Molecules are shown by their SMILES.

Turning to `COC(=O)CC1=C(C)C2=C[C@H](OC(C)=O)[C@@]3(O)C(C)(C)CC[C@H](OC(C)=O)[C@]3(C)[C@H]2CC1=O`, the IC50 in experiment [1] was 4.7 µM; in experiment [2], 2.1 µM; in experiment [3] it was 14.6 µM; in experiment [4], more than 50 µM.

For the compound `COC(=O)CC1=C(C)[C@@H]2[C@@H](OC(C)=O)[C@H](OC(C)=O)[C@@]3(O)C(C)(C)CC[C@H](OC(C)=O)[C@]3(C)[C@H]2CC1=O`, the IC50 in experiment [1] was 18.5 µM; in experiment [2], 7.9 µM; in experiment [3] it was 25.2 µM; in experiment [4], 48.3 µM.

On to `COC(CC1=C(C)[C@@H]2[C@@H](OC(C)=O)[C@H](OC(C)=O)[C@@]3(O)C(C)(C)CC[C@H](OC(C)=O)[C@]3(C)[C@H]2CC1=O)OC`, for which the IC50 was determined as 10.6 µM in experiment [1], 15.6 µM in experiment [2], 31.8 µM in experiment [3] and 45.8 µM in experiment [4].

As for `CC(=O)O[C@H]1CCC(C)(C)C2=CC(=O)c3c(cc4occc4c3C)[C@]21C`, the 50% inhibitory concentration (IC50) was more than 50 µM in experiment [1], more than 50 µM in experiment [2], 24.8 µM in experiment [3] and 6.5 µM in experiment [4].

As for `CC(=O)O[C@H]1CCC(C)(C)[C@]2(O)[C@@H](OC(C)=O)[C@H](O)c3c(cc4occc4c3C)[C@@]12C`, the IC50 in experiment [1], in experiment [2], in experiment [3] and in experiment [4] was more than 50 µM in each case.

For the compound `CO[C@@]12C[C@H]3[C@@H](CC[C@@]4(O)C(C)(C)C[C@H](OC(C)=O)[C@H](OC(C)=O)[C@]34C)[C@@H](C)C1=CC(=O)O2`, the IC50 was more than 50 µM in experiment [1], 46.1 µM in experiment [2], more than 50 µM in experiment [3] and more than 50 µM in experiment [4].

Consider `C=C1C2=CC(=O)O[C@]2(OC)C[C@H]2[C@H]1[C@@H](O)C[C@@]1(O)C(C)(C)CC[C@H](OC(C)=O)[C@]21C`, for which the IC50 in experiment [1] is 34.7 µM; in experiment [2] it was more than 50 µM; in experiment [3] it was more than 50 µM; in experiment [4] it was more than 50 µM.

Take `C=C1C2=CC(=O)O[C@]2(OC)C[C@H]2[C@H]1[C@@H](O)[C@H](OC(C)=O)[C@@]1(O)C(C)(C)CC[C@H](OC(C)=O)[C@]21C`: the IC50 was 38.9 µM in experiment [1], more than 50 µM in experiment [2], more than 50 µM in experiment [3] and more than 50 µM in experiment [4].

In the case of `CO[C@@]12C[C@H]3[C@@H](C[C@H](OC(C)=O)[C@@]4(O)C(C)(C)C[C@H](OC(C)=O)[C@H](OC(C)=O)[C@]34C)[C@](C)(O)C1=CC(=O)O2`, the IC50 in experiment [1] is 47.2 µM; in experiment [2] it was more than 50 µM; in experiment [3] it was more than 50 µM; in experiment [4], 29.1 µM.

Regarding `CC(=O)OC1CC(C)(C)[C@]2(O)C[C@H](O)[C@H]3[C@@H](C)C4=CC(=O)O[C@]4(O)C[C@@H]3[C@@]2(C)[C@H]1OC(C)=O` (stereo partly drawn), the IC50 in experiment [1] is more than 50 µM; in experiment [2], 36.1 µM; in experiment [3] it was 31.9 µM; in experiment [4], more than 50 µM.

Turning to `CC(=O)O[C@@H]1[C@@H]2[C@H](C=C3OC(=O)C=C3[C@@]2(C)O)[C@@]2(C)[C@@H](OC(C)=O)CCC(C)(C)[C@]2(O)[C@H]1OC(C)=O`, the IC50 in experiment [1] was more than 50 µM; in experiment [2] it was 41.2 µM; in experiment [3], more than 50 µM; in experiment [4] it was more than 50 µM.

In the case of `CC(=O)O[C@H]1CC(C)(C)[C@]2(O)CC[C@H]3[C@@H](C)C4=CC(=O)OC4=C[C@@H]3[C@@]2(C)[C@H]1OC(C)=O`, the IC50 in experiment [1], in experiment [2], in experiment [3] and in experiment [4] was more than 50 µM each time.

For `COc1cccc2c1C(=O)c1c(O)c3c(c(O)c1C2=O)C[C@@](O)(C(=O)CO)C[C@@H]3O[C@H]1C[C@H](N)[C@H](O)[C@H](C)O1` [DOXORUBICIN], the concentration for half-maximal inhibition (IC50) in experiment [1] came to 0.59 µM; in experiment [2], 0.94 µM; in experiment [3] it was 0.74 µM; in experiment [4], 1.2 µM.

As for `C#C[C@@]12O[C@]1(C=O)[C@]1(C)CC[C@H]3C(C)(C)CCC[C@]3(C)[C@H]1CC2=O` [ESCOBARINE A], the IC50 in experiment [5] came out at 2.52 µM.
